Reference: ChEMBL document CHEMBL3826877, “Fatty Acid Amide Hydrolase (FAAH), Acetylcholinesterase (AChE), and Butyrylcholinesterase (BuChE): Networked Targets for the Development of Carbamates as Potential Anti-Alzheimer's Disease Agents” (J Med Chem, 2016)

What was measured:
[1] = target: T1, Fatty-acid amide hydrolase 1 (Rattus norvegicus, UniProt P97612); assay: Inhibition of FAAH in rat brain membrane using N-arachidonoyl-[14C]-ethanolamine as substrate preincubated for 20 mins followed by substrate addition measured after 30 mins by scintillation counting method; type: cell membranes
T1 sequence (P97612 whole entry): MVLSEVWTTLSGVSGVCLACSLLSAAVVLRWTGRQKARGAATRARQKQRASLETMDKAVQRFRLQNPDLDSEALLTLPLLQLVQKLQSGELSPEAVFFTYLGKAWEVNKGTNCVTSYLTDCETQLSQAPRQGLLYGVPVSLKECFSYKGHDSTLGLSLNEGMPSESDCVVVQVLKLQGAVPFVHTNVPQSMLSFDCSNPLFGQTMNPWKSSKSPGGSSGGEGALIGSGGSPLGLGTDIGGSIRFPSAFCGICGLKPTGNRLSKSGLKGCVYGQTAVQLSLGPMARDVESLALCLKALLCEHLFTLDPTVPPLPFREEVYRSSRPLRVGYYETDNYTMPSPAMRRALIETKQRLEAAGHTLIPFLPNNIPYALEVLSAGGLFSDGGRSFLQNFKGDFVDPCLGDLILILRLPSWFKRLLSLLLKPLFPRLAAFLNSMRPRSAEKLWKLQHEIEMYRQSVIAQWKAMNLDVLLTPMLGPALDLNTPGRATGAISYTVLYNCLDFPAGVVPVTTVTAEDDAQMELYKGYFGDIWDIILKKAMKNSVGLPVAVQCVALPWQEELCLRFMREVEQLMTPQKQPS
Method in brief: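 Compound preincubated 20 min at 37 °C with rat brain 10,000 x g membranes (70 µg/sample), then [14C]-AEA (diluted with AEA) added in 50 mM Tris-HCl pH 9.00-10.00, 37 °C, 30 min. [14C]-ethanolamine counted by scintillation after CHCl3/MeOH 1:1 extraction.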

[2] = target: T1, Fatty-acid amide hydrolase 1; assay: Inhibition of FAAH in rat brain membrane using N-arachidonoyl-[14C]-ethanolamine as substrate incubated for 30 mins by scintillation counting method; type: cell membranes
Method in brief: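 Rat brain 10,000 x g membrane fraction (70 µg/sample) co-incubated with compound and [14C]-AEA diluted with unlabelled AEA in 50 mM Tris-HCl, pH 9.00-10.00, 37 °C, 30 min. Released [14C]-ethanolamine measured by scintillation of the aqueous phase after CHCl3/MeOH 1:1 extraction.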

Cholinesterase [3] = target: T2, Cholinesterase (Homo sapiens, UniProt P06276); assay: Inhibition of human serum BuChE using butyrylthiocholine iodide as substrate preincubated for 15 mins followed by substrate addition by Ellman's method
Method in brief: (§1)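 Ellman assay at 37 °C in 0.1 M phosphate pH 8.0 with 340 µM DTNB, 0.02 U/mL enzyme and 550 µM thiocholine substrate. Enzyme and inhibitor preincubated before substrate: AChE 120 min (one compound 60 min), BuChE 15 or 20 min depending on N-substituent. Non-enzymatic blanks run. […] IC50 by linear regression of % inhibition vs log concentration. Mean of 2-3 independent runs in duplicate.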

Acetylcholinesterase [4] = target: T3, Acetylcholinesterase (Homo sapiens, UniProt P22303); assay: Inhibition of recombinant human AChE expressed in HEK293 cells using acetylthiocholine iodide as substrate preincubated for 60 mins followed by substrate addition by Ellman's method; method in brief: as §1
Acetylcholinesterase [5] = target: T3, Acetylcholinesterase; assay: Inhibition of recombinant human AChE expressed in HEK293 cells assessed as enzyme carbamoylation using acetylthiocholine iodide as substrate preincubated with enzyme followed by substrate addition by Ellman's method; conditions: TDE = time-dependent effect
Cholinesterase [6] = target: T2, Cholinesterase; assay: Inhibition of human serum BuChE assessed as enzyme carbamoylation using butyrylthiocholine iodide as substrate preincubated with enzyme followed by substrate addition by Ellman's method; conditions: TDE = time-dependent effect
Acetylcholinesterase [7] = target: T3, Acetylcholinesterase; assay: Inhibition of recombinant human AChE expressed in HEK293 cells assessed as pseudo-first order rate constant for enzyme carbamoylation using acetylthiocholine iodide as substrate preincubated for 15 to 120 mins followed by substrate addition by Ellman's method
Method in brief: (§2)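 Stopped-time assay at pH 8.0, 37 °C, five inhibitor concentrations. AChE: 16.7-167.5 nM, residual activity read at 15, 30, 60, 90 and 120 min. BuChE: 0.46-4.58 nM, read at […], 2, 5, 10, 15 and 30 min. Activities corrected against an uninhibited control at each time. R = R0·exp(−kobs·t)+R∞ fitted to give kobs. k3 obtained from a double-reciprocal plot of kobs vs [I].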

Cholinesterase [8] = target: T2, Cholinesterase; assay: Inhibition of human serum BuChE assessed as pseudo-first order rate constant for enzyme carbamoylation using butyrylthiocholine iodide as substrate preincubated for 2 to 30 mins followed by substrate addition by Ellman's method; method in brief: as §2
Acetylcholinesterase [9] = target: T3, Acetylcholinesterase; assay: Inhibition of recombinant human AChE expressed in HEK293 cells using acetylthiocholine iodide as substrate preincubated for 120 mins followed by substrate addition by Ellman's method; method in brief: as §1
Cholinesterase [10] = target: T2, Cholinesterase; assay: Inhibition of human serum BuChE using butyrylthiocholine iodide as substrate preincubated for 20 mins followed by substrate addition by Ellman's method; method in brief: as §1
SH-SY5Y [11] = assay: Cytotoxicity against human SH-SY5Y assessed as reduction in cell viability at 1 to 50 uM after 24 hrs by MTT assay; type: cell-based
Method in brief: (§3)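 SH-SY5Y neuroblastoma cells grown in DMEM with 2 mM L-glutamine, penicillin/streptomycin and 10% FBS. Cells seeded and cultured overnight at 37°C, 5% CO2. Compounds in DMSO (final under 0.1%) added for 24 h. MTT 0.5 mg/mL added for 3 h, formazan taken up in isopropanol, absorbance read at 620 nm. Viability given relative to vehicle. Three independent experiments in quadruplicate.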

SH-SY5Y [12] = assay: Cytotoxicity against human SH-SY5Y assessed as reduction in cell viability at 1 to 25 uM after 24 hrs by MTT assay; type: cell-based; method in brief: as §3
SH-SY5Y [13] = assay: Cytotoxicity against human SH-SY5Y assessed as reduction in cell viability at 50 uM after 24 hrs by MTT assay; type: cell-based; method in brief: as §3
Homo sapiens [14] = assay: Binding affinity to AChE in human assessed as enzyme reactivation half life at 8 to 40 mg/kg, po; type: functional, organism-based
[15] = target: T1, Fatty-acid amide hydrolase 1; assay: Inhibition of FAAH in rat brain membrane at pH 9 using N-arachidonoyl-[14C]-ethanolamine as substrate preincubated for 10 mins followed by substrate addition measured after 30 mins by scintillation counting method; type: cell membranes
Method in brief: (§4)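 Rat brain 10,000 x g membrane fraction (70 µg/sample) in 50 mM Tris-HCl at pH 9.0 or 7.4, preincubated 10 min with compound. [14C]-AEA diluted with AEA then added, reaction run at 37 °C. [14C]-ethanolamine in the aqueous phase after CHCl3/MeOH 1:1 extraction counted by scintillation.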

[16] = target: T1, Fatty-acid amide hydrolase 1; assay: Inhibition of FAAH in rat brain membrane at pH 7.4 using N-arachidonoyl-[14C]-ethanolamine as substrate preincubated for 10 mins followed by substrate addition measured after 30 mins by scintillation counting method; type: cell membranes; method in brief: as §4
Homo sapiens [17] = assay: Binding affinity to AChE in human assessed as enzyme reactivation half life at 1.5 mg/kg, iv dosed over 60 mins infusion; type: functional, organism-based

T2 sequence (P06276 whole entry): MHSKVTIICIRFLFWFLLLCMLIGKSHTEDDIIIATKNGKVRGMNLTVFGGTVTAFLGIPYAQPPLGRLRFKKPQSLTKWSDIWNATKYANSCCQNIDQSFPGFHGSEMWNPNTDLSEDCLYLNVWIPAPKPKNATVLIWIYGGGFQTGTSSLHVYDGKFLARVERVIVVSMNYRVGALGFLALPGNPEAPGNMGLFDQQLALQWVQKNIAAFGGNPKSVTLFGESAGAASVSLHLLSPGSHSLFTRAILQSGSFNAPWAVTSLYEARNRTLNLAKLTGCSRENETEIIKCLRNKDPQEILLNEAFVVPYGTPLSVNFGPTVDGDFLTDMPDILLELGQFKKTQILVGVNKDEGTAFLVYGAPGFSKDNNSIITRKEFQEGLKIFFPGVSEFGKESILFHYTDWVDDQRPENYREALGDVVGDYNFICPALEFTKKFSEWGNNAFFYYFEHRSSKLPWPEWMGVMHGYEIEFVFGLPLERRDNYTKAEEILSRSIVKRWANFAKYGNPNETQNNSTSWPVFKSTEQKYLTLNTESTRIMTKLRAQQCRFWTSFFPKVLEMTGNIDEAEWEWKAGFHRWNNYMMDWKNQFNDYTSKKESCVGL
T3 sequence (P22303 whole entry): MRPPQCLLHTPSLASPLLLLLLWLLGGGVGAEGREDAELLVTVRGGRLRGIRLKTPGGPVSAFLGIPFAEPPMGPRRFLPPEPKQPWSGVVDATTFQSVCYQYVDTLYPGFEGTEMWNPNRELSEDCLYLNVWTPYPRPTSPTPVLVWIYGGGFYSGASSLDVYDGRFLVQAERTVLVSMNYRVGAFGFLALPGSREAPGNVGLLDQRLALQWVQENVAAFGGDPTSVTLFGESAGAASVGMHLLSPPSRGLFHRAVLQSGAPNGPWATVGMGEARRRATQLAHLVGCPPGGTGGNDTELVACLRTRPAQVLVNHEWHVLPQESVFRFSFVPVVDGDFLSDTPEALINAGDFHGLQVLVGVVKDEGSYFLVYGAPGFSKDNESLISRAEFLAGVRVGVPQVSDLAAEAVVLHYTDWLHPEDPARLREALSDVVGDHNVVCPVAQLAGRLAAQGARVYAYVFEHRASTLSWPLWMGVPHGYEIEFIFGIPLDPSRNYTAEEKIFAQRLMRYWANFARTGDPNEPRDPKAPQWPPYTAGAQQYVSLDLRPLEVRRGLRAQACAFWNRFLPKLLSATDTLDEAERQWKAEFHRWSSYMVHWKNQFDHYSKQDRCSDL

| Compound | IC50 [1] [nM] | IC50 [2] [nM] | IC50 (Cholinesterase [3]) [nM] | inhibition (Acetylcholinesterase [5]) | inhibition (Cholinesterase [6]) | IC50 (Acetylcholinesterase [9]) [nM] | IC50 (Cholinesterase [10]) [nM] | further results |
| --- | --- | --- | --- | --- | --- | --- | --- | --- |
| CCCCCCc1ccc(NC(=O)Oc2cccc(CN(C)CCCOc3ccc4ccc(=O)oc4c3)c2)cc1 | > 50000 | > 50000 | 32.1 | tde | tde |  |  | IC50 (Acetylcholinesterase [4]): 3800 nM; K (Acetylcholinesterase [7]): 0.203 min⁻¹; K (Cholinesterase [8]): 0.461 min⁻¹ |
| CN(CCCCCOc1ccc2ccc(=O)oc2c1)Cc1cccc(OC(=O)NCCCCCc2ccccc2)c1 | 120 | 798 | 1.23 | tde | tde | 88.1 |  |  |
| CCCCCCCNC(=O)Oc1cccc(-n2cc(COc3ccc4ccc(=O)oc4c3)nn2)c1 | 15.7 | 61.9 |  |  |  | 702 | 71.2 | Activity (SH-SY5Y [11]): Non-toxic |
| CN(CCCOc1ccc2cc(-c3ccc(Cl)cc3)c(=O)oc2c1)Cc1cccc(OC(=O)NCCCCCc2ccccc2)c1 | 265 | 1470 | 3.51 | tde | tde | 900 |  |  |
| CCCCCCCNC(=O)Oc1cccc(CN(C)CCCOc2ccc3ccc(=O)oc3c2)c1 | 28.5 | 161 |  |  |  | 37.4 | 1.36 | Activity (SH-SY5Y [12]): Non-toxic; Activity (SH-SY5Y [13]): Toxic |
| CN(CCCOc1ccc2c3c(c(=O)oc2c1)CCCC3)Cc1cccc(OC(=O)NCCCCCc2ccccc2)c1 | 1390 | 3480 | 1.44 | tde | tde | 89.9 |  |  |
| CCCCCCCNC(=O)Oc1cccc(CN(C)CCCOc2ccc3c4c(c(=O)oc3c2)CCCC4)c1 | 306 | 2490 |  | tde | tde | 21.6 | 0.27 |  |
| CN(CCCOc1ccc2ccc(=O)oc2c1)Cc1cccc(OC(=O)NCCCCCCc2ccccc2)c1 | 530 | 1790 | 2.85 | tde | tde | 109 |  |  |
| CN(CCCOc1ccc2c(c1)oc(=O)c1ccccc12)Cc1cccc(OC(=O)NCCCCCc2ccccc2)c1 | 312 | 1830 | 1.19 | tde | tde | 390 |  |  |
| CCCCCCCNC(=O)Oc1ccc2c(c1)[C@]1(C)CCN(C)[C@@H]1N2C |  |  |  |  |  |  |  | T1/2 (Homo sapiens [14]): 10 h |
| CN(CCCOc1ccc2cc(-c3ccccc3)c(=O)oc2c1)Cc1cccc(OC(=O)NCCCCCc2ccccc2)c1 | 250 | 1850 | 2.06 | tde | tde | 125 |  |  |
| COc1ccc(-c2cc3ccc(OCCCN(C)Cc4cccc(OC(=O)NCCCCCc5ccccc5)c4)cc3oc2=O)cc1 | 322 | 2330 | 1.3 | tde | tde | 312 |  |  |
| CCCCCCCNC(=O)Oc1cccc(Cn2cc(COc3ccc4ccc(=O)oc4c3)nn2)c1 | 32.6 | 109 |  |  |  | 1040 | 78.2 |  |
| O=C(NCCCCCc1ccccc1)Oc1cccc(Cn2cc(COc3ccc4ccc(=O)oc4c3)nn2)c1 | 27.9 | 157 | 42.7 |  |  | 922 |  |  |
| O=C(NCCCCCc1ccccc1)Oc1ccc(Cn2cc(COc3ccc4ccc(=O)oc4c3)nn2)cc1 | 28.5 | 113 | 1.17 |  |  | 255 |  |  |
| COc1ccc(-c2cc3cc(OCCCN(C)Cc4cccc(OC(=O)NCCCCCc5ccccc5)c4)ccc3oc2=O)cc1 | 211 | 2830 | 1.15 | tde | tde | 179 |  |  |
| CCCCCCCNC(=O)Oc1cccc(CN(C)CCCCCOc2ccc3c(c2)Oc2ncccc2C3)c1 | 178 | 2180 |  | tde | tde | 6.92 | 0.53 |  |
| O=C(NCCCCCc1ccccc1)Oc1cccc(-n2cc(COc3ccc4ccc(=O)oc4c3)nn2)c1 | 44.7 | 209 | 15.2 |  |  | 1170 |  |  |
| Cc1cc(=O)oc2cc(OCCCN(C)Cc3cccc(OC(=O)NCCCCCc4ccccc4)c3)ccc12 | 135 | 459 | 2.75 | tde | tde | 80.5 |  |  |
| CN(CCCOc1ccc2ccc(=O)oc2c1)Cc1cccc(OC(=O)NCCCCCc2ccccc2)c1 |  |  |  | tde | tde |  |  | IC50 [15]: 183 nM; IC50 [16]: 4100 nM; Activity (SH-SY5Y [11]): Non-toxic |
| CCCCCCCNC(=O)Oc1ccc(Cn2cc(COc3ccc4ccc(=O)oc4c3)nn2)cc1 | 55 | 354 |  |  |  | 214 | 15.9 |  |
| CCCCCCCNC(=O)Oc1cccc(CN(C)CCCCCOc2ccc3ccc(=O)oc3c2)c1 | 242 | 1290 |  | tde | tde | 11.3 | 0.79 |  |
| CCCCCCCNC(=O)Oc1ccc(-n2cc(COc3ccc4ccc(=O)oc4c3)nn2)cc1 | 21.3 | 167 |  |  |  | 158000 | 122000 |  |
| NC(=O)c1cccc(-c2cccc(OC(=O)NC3CCCCC3)c2)c1 [URB-597] |  |  |  |  |  |  |  | Activity (SH-SY5Y [11]): Non-toxic |
| CNC(=O)Oc1ccc2c(c1)[C@]1(C)CCN(C)[C@@H]1N2C |  |  |  |  |  |  |  | T1/2 (Homo sapiens [17]): 0.5 h |
| CCCCCCCNC(=O)Oc1cccc(CN(C)CCCOc2ccc3c(=O)c4cccnc4oc3c2)c1 | 202 | 3130 |  | tde | tde | 13 | 0.69 |  |
| O=C(NCCCCCc1ccccc1)Oc1ccc(-n2cc(COc3ccc4ccc(=O)oc4c3)nn2)cc1 | 43.3 | 236 | 1230 |  |  | 47900 |  |  |
